In PMC6148440 (Journal of Medicinal Chemistry, 2018):
Values joined by “and” are separate entries in the source; they are usually repeats but may differ in a detail not shown here. Equal values may be shown once.

What was measured:
[1] = Calculated LD50 on mice, extrapolated from zebrafish embryo LC50; conditions: mouse
[2] = test system: MRC-5 human nontumoral lung cell line; conditions: read-out: IC50 MRC-5; MRC-5 control cell line, MTT, 72 h; cited from earlier work
[3] = Acute toxicity assay on zebrafish embryos; type: in vivo, zebrafish (Danio rerio), strain AB; conditions: AB, zebrafish, in vivo
In short: (§1)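 Embryos of strain AB were collected in E3 medium and sorted at 3 hpf, with 20 healthy embryos per condition. Medium was replaced by compound in 0.1% DMSO/E3, made from a 100 mM DMSO stock, at five log concentrations, either 0.01–100 μM or 0.1 μM–1 mM. Embryos were held at 28.5 °C from 3 to 96 hpf, and coagulated eggs were removed at 24 h. LC50 came from a sigmoidal fit of mortality. Controls were 0.1% DMSO in triplicate (repeat if mortality >20%) and DEAB at 0.1 μM–1 mM.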

zebrafish embryos = experiment: Acute toxicity assay on zebrafish embryos; type: in vivo, zebrafish (Danio rerio), strain AB; conditions: zebrafish embryos, 96 hpf; mortality score >20% assumed as the effect
In short: as §1

P. falciparum [4] = experiment: In vitro antimalarial activity, [3H]-hypoxanthine incorporation; type: cell-based, P. falciparum (3D7 strain)
In short: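 Infected erythrocytes were used at 1.5% final hematocrit and 0.6% parasitemia in RPMI 1640 with 10% AB human serum. Compounds were dissolved in DMSO and diluted in medium, with final DMSO ≤0.25%. After 48 h at 37 °C, 0.6 μCi [3H]-hypoxanthine was added per well for 18 h. Cells were harvested onto glass-fibre filters for scintillation counting. Uninfected-erythrocyte background was subtracted, and IC50 was taken as 50% growth inhibition.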

L. major promastigotes = experiment: In vitro antileishmanial activity, promastigote drug susceptibility; type: cell-based, L. major (MHOM/IL/80/Friedlin); conditions: for SI L. major: selectivity index IC50(MRC-5)/IC50(parasite)
In short: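 Promastigotes at 1 × 10^6/mL were cultured in modified RPMI-1640 with 10% hiFBS. They were exposed to increasing compound concentrations for 72 h at 28 °C. Proliferation was measured by MTT, with absorbance read at 540 nm.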

[5] = test system: bloodstream forms of T. brucei brucei; experiment: In vitro antitrypanosomal activity, bloodstream forms; type: cell-based, T. brucei brucei S427 (S16); conditions: for IC50: Trypanosoma brucei, 72 h, read-out: IC50 parasite T. brucei; for SI T. brucei: selectivity index IC50(MRC-5)/IC50(parasite)
In short: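 Bloodstream forms were kept in HMI-9 with 10% hiFBS at 37 °C, 5% CO2. Parasites at 1 × 10^4/mL were exposed to increasing compound concentrations for 72 h under the same conditions. Proliferation was read by alamarBlue fluorescence (excitation 550, emission 590 nm), and IC50 was derived from this.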

[6] = test system: HT-29, MCF-7, and HeLa cancer cells; conditions: cited from earlier work
P. falciparum [7] = conditions: read-out: concentration inhibiting 50% growth of P. falciparum; cited from earlier work

## CC(=O)N[C@@H]1[C@@H](O)[C@H](O)[C@@H](CO)O[C@H]1n1cc(CNc2cc3c4c(ccc5c4c2C(=O)N(CCCN(C)C)C5=O)C(=O)N(CCCN(C)C)C3=O)nn1 [Compound 2, β-glcNAc-NDI]
[1]
  LD50: > 630 µmol/kg and > 607 mg/kg

## C[C@H]1O[C@@H](n2cc(CNc3cc4c5c(ccc6c5c3C(=O)N(CCCN(C)C)C6=O)C(=O)N(CCCN(C)C)C4=O)nn2)[C@H](O)[C@@H](O)[C@@H]1O [Compound 3, β-6dglc-NDI]
[1]
  LD50: 170 µmol/kg and 154 mg/kg

## CN(C)CCCN1C(=O)c2ccc3c4c(c(NCc5cn([C@@H]6O[C@H](CO)[C@@H](OC7O[C@H](CO)[C@@H](O)[C@H](O)[C@H]7O)[C@H](O)[C@H]6O)nn5)cc(c24)C1=O)C(=O)N(CCCN(C)C)C3=O.O=C(O)C(F)(F)F.O=C(O)C(F)(F)F (stereo partly drawn) [Compound 4, β-malt-NDI]
[2]
  IC50: 2040 ± 50 nM
[3]
  LC50 at 96 hpf: 190000 nM
Zebrafish embryos
  NOEC: 100 µM
[1]
  LD50: 190 µmol/kg and 206 mg/kg
P. falciparum [4]; selectivity index IC50(MRC-5)/IC50(parasite)
  SI P. falciparum: 5.5
L. major promastigotes; Leishmania major, 72 h, read-out: IC50 parasite L. major
  IC50: 921 ± 51 nM
L. major promastigotes
  SI L. major: 2.2
[5]
  IC50: 99 ± 10 nM
  SI T. brucei: 20.6

## CN(C)CCCN1C(=O)c2ccc3c4c(c(NCc5cn(CCO[C@H]6O[C@H](CO)[C@@H](O)[C@H](O)[C@@H]6O)nn5)cc(c24)C1=O)C(=O)N(CCCN(C)C)C3=O [Compound 5, α-manC2-NDI]
[1]
  LD50: > 630 µmol/kg and > 609 mg/kg

## CN(C)CCCN1C(=O)c2ccc3c4c(c(NCc5cn(CCO[C@@H]6O[C@H](CO)[C@@H](O)[C@H](O)[C@H]6O)nn5)cc(c24)C1=O)C(=O)N(CCCN(C)C)C3=O [Compound 6, β-glcC2-NDI]
[6]
  fold more active than compound 1, antitumor activity: approximately 10 fold
[1]
  LD50: > 630 µmol/kg and > 609 mg/kg
P. falciparum [4]
  fold more active than compound 1 against P. falciparum: 5 fold
L. major promastigotes
  SI L. major: 1.3
[5]
  IC50: 17 ± 9 nM
  SI T. brucei: 41.8

## CCCNc1cc2c3c(ccc4c3c1C(=O)N(CCCN(C)C)C4=O)C(=O)N(CCCN(C)C)C2=O [Compound 7, NDI-prop]
[1]
  LD50: 330 µmol/kg and 178 mg/kg
L. major promastigotes
  SI L. major: 10.6
[5]
  IC50: 9 ± 1 nM
  SI T. brucei: 40.0

## C[n+]1ccc(-c2c3nc(c(-c4cc[n+](C)cc4)c4ccc([nH]4)c(-c4cc[n+](C)cc4)c4nc(c(-c5cc[n+](C)cc5)c5ccc2[nH]5)C=C4)C=C3)cc1 [TMPyP4, reference compound]
[2]
  IC50: > 25000 nM
P. falciparum [7]
  IC50: 5000 nM

## Cc1ccc(C(=O)Nc2ccc(S(=O)(=O)O)c3cc(S(=O)(=O)O)cc(S(=O)(=O)O)c23)cc1NC(=O)c1cccc(NC(=O)Nc2cccc(C(=O)Nc3cc(C(=O)Nc4ccc(S(=O)(=O)O)c5cc(S(=O)(=O)O)cc(S(=O)(=O)O)c45)ccc3C)c2)c1 [suramin, reference compound]
[5]
  IC50: 38 ± 3 nM

## Cc1oc2nc1-c1nc(co1)-c1nc(co1)-c1nc(co1)-c1nc(co1)-c1nc(co1)C1=NC(CS1)c1nc-2c(C)o1 (centres unmarked) [telomestatin]
P. falciparum [7]
  IC50: 35000 nM
